Experimental data from ChEMBL document CHEMBL4052614, “Novel 3',5'-diprenylated chalcones inhibited the proliferation of cancer cells in vitro by inducing cell apoptosis and arresting cell cycle phase” (Eur J Med Chem, 2017).
Activity calls are given as the source filed them. No cut-off for these calls is given here.

How the values were obtained:
[1] = system: MDA-MB-231; test: Potency index, ratio of compound effect to (E)-2-Hydroxy-4,4-dimethoxy-3,5-diprenylchalcone effect for growth inhibition of human MDA-MB-231 cells; assay type: functional
[2] = system: PC-3; test: Induction of apoptosis in human PC3 cells assessed as viable cells at 5 umol/L after 48 hrs by annexin V-FITC/propidium iodide staining based flow cytometry (reference value: 86.7%); assay type: functional; conditions: PC-3, 48 h, read-out: Activity
[3] = system: MDA-MB-231; test: Induction of apoptosis in human MDA-MB-231 cells assessed as early apoptotic cells at 5 umol/L after 48 hrs by annexin V-FITC/propidium iodide staining based flow cytometry (reference value: 3%); assay type: functional
[4] = system: MDA-MB-231; test: Cell cycle arrest in human MDA-MB-231 cells assessed as decrease in S phase accumulation at 5 umol/L after 48 hrs by propidium iodide staining based flow cytometric method; assay type: functional
In short: (§1)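 Cells grown in DMEM with 10% FBS and penicillin/streptomycin at 37 °C, 5% CO2, and passaged at least 3 times after thawing. Treated 48 h at 5 µmol/L, DMSO-treated controls. Harvested by trypsin, PBS-washed, fixed in ice-cold ethanol, blocked 1 h at 4 °C in 5% BSA/PBS, RNase 1 µg/mL 30 min at 37 °C, PI 20 µg/mL final. Phase percentages read from PI histograms. Mean ± SD, three independent experiments.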

[5] = system: K562; test: Induction of morphological changes in human K562 cells assessed as increase in cell rounding at 5 umol/L after 48 hrs by inverted microscopic method; assay type: functional, cell-based
In short: (§2)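 Cells cultured in DMEM/10% FBS at 37 °C, 5% CO2. Exposed 48 h to 5 µmol/L compound alongside DMSO controls. Morphology (cell number, rounding, spacing, apoptotic bodies, spindle shape) observed under an inverted microscope with CCD camera.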

[6] = system: PC-3; test: Induction of apoptosis in human PC3 cells assessed as late apoptotic cells at 5 umol/L after 48 hrs by annexin V-FITC/propidium iodide staining based flow cytometry (reference value: 4.7%); assay type: functional
[7] = system: MDA-MB-231; test: Induction of morphological changes in human MDA-MB-231 cells assessed as reduction in number of apoptotic bodies at 5 umol/L after 48 hrs by inverted microscopic method
[8] = system: PC-3; test: Cytotoxicity against human PC3 cells after 48 hrs by MTT assay; assay type: functional, cell-based
In short: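 Cells kept in DMEM/10% FBS at 37 °C, 5% CO2, seeded at 4×10^3–8×10^3 cells/well and left 24 h to adhere. Exposed 48 h to a range of concentrations. MTT (5 mg/mL solution) added for 4 h at 37 °C, formazan dissolved in DMSO, absorbance read at 490 nm. IC50 derived from concentration–inhibition relation. Doxorubicin as positive control.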

[9] = system: PC-3; test: Induction of morphological changes in human PC3 cells assessed as increase in formation of apoptotic bodies at 5 umol/L after 48 hrs by inverted microscopic method; assay type: functional, cell-based
In short: (§3)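 PC3 cells were kept in DMEM with 10% FBS, penicillin and streptomycin at 37 °C under 5% CO2, and were passaged at least 3 times after thawing. Cells were seeded at 4 × 10^3 to 8 × 10^3 cells/well and left to adhere for 24 h. They were then exposed to 5 µmol/L compound for 48 h. Morphology was viewed by inverted microscope against DMSO-treated controls.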

[10] = system: K562; test: Induction of apoptosis in human K562 cells assessed as early apoptotic cells at 5 umol/L after 48 hrs by annexin V-FITC/propidium iodide staining based flow cytometry (reference value: 4%); assay type: functional
[11] = system: PC-3; test: Induction of morphological changes in human PC3 cells assessed as increase in cell rounding at 5 umol/L after 48 hrs by inverted microscopic method; assay type: functional, cell-based; in short: as §3
[12] = system: K562; test: Induction of apoptosis in human K562 cells assessed as late apoptotic cells at 5 umol/L after 48 hrs by annexin V-FITC/propidium iodide staining based flow cytometry (reference value: 2.3%); assay type: functional
[13] = system: PC-3; test: Induction of apoptosis in human PC3 cells assessed as necrotic cells at 5 umol/L after 48 hrs by annexin V-FITC/propidium iodide staining based flow cytometry (reference value: 4.6%); assay type: functional
[14] = system: PC-3; test: Induction of apoptosis in human PC3 cells assessed as early apoptotic cells at 5 umol/L after 48 hrs by annexin V-FITC/propidium iodide staining based flow cytometry (reference value: 4%); assay type: functional
[15] = system: MDA-MB-231; test: Cell cycle arrest in human MDA-MB-231 cells assessed as increase in G2 phase accumulation at 5 umol/L after 48 hrs by propidium iodide staining based flow cytometry; assay type: functional; in short: as §1
[16] = system: MDA-MB-231; test: Induction of apoptosis in human MDA-MB-231 cells assessed as late apoptotic cells at 5 umol/L after 48 hrs by annexin V-FITC/propidium iodide staining based flow cytometry (reference value: 2.2%); assay type: functional
[17] = system: K562; test: Induction of morphological changes in human K562 cells assessed as increase in intracellular space at 5 umol/L after 48 hrs by inverted microscopic method; assay type: functional, cell-based; in short: as §2
[18] = system: PC-3; test: Induction of apoptosis in human PC3 cells assessed as effect on cell adherence at 5 umol/L after 48 hrs by inverted microscopic method; assay type: functional, cell-based; in short: as §2
[19] = system: PC-3; test: Induction of apoptosis in human PC3 cells assessed as spindle like formation at 5 umol/L after 48 hrs by inverted microscopic method; assay type: functional, cell-based; in short: as §2
[20] = system: PC-3; test: Induction of morphological changes in human PC3 cells assessed as increase in intracellular space at 5 umol/L after 48 hrs by inverted microscopic method; assay type: functional, cell-based; in short: as §3
[21] = system: K562; test: Cell cycle arrest in human K562 cells assessed as decrease in G1 phase accumulation at 5 umol/L after 48 hrs by propidium iodide staining based flow cytometry; assay type: functional; in short: as §1
[22] = system: MDA-MB-231; test: Growth inhibition of human MDA-MB-231 cells at 5 umol/L after 48 hrs by MTT assay relative to control; assay type: functional; conditions: MDA-MB-231, 48 h, read-out: GI
In short: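 Cells kept in DMEM/10% FBS at 37 °C, 5% CO2, seeded at 4×10^3–8×10^3 cells/well, 24 h attachment, then 48 h with compound at 5 µmol/L. MTT (5 mg/mL solution) added for 4 h at 37 °C, formazan taken up in DMSO, A490 read. Percent inhibition as mean ± SD of three independent experiments. Doxorubicin as positive control.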

COc1c(CC=C(C)C)cc(C(=O)/C=C/c2cccnc2)c(O)c1CC=C(C)C
Ratio [1]: 3 - 4
viability at 5 µM [2]: 44.9%
Activity [3]: 13.8%
Activity [4]: Active
Activity [5]: Active
Activity [6]: 42.7%
Activity [7]: Active
Activity [8]: Dose-dependent effect
IC50 ([8]; PC-3, 48 h): 2920 nM
Activity [9]: Active
Activity [10]: 10.1%
Activity [11]: Active
Activity [12]: 14.6%
Activity [13]: 10.6%
Activity [14]: 1.8%
Activity [15]: Active
Activity [16]: 36.8%
Activity [17]: Active
Activity [18]: Active
Activity [19]: Active
Activity [20]: Active
Activity [21]: Active
inhibition of growth at 5 µM [22]: 83.4%
